# Screening results deposited in PubChem by several laboratories.
# The list is not random: actives were taken first. Their share in the collection is about 0.79%.
# Rin1-Abl PPI inh – human Rin1-Abl interaction inhibition; AID 588664; inhibition, % at 7.35 µM; TR-FRET Rin1/Abl binding, biochemical; 0.4% of 360,000 active; in the data active = inhibition above about 5%, passing the limit was not always enough
# PKA-R2B activ – PKA-R2B complex activation; P22694+P31323; PKA-R2B holoenzyme dissociation, Cy5-IP20 fluorescence polarization; R2B truncated from residue 108, S112A mutant; 0% DMSO only, 100% 113 µM cGMP; activation, % at 11.4 µM; 0.079% of 340,000 active; AID 504700;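 active = activation above a cutoff set at the mean over all compounds plus 3 SD, cut at about 18% in these data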;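 also: higher means more holoenzyme dissociation and a rise in polarization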
# PKA-R1A act – activators of PKA-R1A complex; P00514+P68181; PKA-R1A dissociation, Cy5-IP20 fluorescence polarization; scaled: DMSO 0%, 113 µM cGMP 100%; activation, % at 11.4 µM; 0.083% of 340,000 active; AID 504707;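 active = percent activation above the mean of all tested compounds plus 3 SD, cut at about 19% in these data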;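 also: higher means more PKAc released from R1A so a rise in polarization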
# UCH37 inh – human UCH37 deubiquitinating enzyme inhibition | purified proteasome/UCH37, Ub-AMC cleavage fluorescence | AID 588478 | inhibition, % (concentration not given with the values) | 0.33% of 330,000 active | Q9Y5K5;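 active = mean inhibition over replicate wells above about 20%, limit read from the data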;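 also: 0% = compound-free wells with enzyme and 100% = wells lacking proteasome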
# Target sequence (Q9Y5K5 whole entry, looked up): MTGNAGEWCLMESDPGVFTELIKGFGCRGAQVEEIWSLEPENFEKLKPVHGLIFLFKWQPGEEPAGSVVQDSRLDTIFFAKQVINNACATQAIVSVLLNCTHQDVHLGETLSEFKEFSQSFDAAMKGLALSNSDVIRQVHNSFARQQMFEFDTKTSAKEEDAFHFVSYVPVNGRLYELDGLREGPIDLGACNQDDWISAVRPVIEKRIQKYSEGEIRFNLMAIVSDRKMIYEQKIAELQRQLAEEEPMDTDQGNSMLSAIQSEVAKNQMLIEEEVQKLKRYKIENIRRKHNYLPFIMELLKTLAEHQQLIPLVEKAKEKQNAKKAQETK
#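 Signal – fluorescence, ex 355 nm, em 460 nm · System – Proteasome-bound UCH37 · Input – 0.15 nM proteasome as dispensed · Timing – 30 min preincubation with enzyme, 25 min cleavage at room temperature · Read-out basis – percent inhibition of cleavage signal versus uninhibited and no-proteasome wells · Medium – Tris-HCl pH 7.4 with ATP-MgCl2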
# Rin1 Abl conf – confirmation of inhibitors of human Rin1-Abl interaction. shares compounds with Rin1-Abl PPI inh. TR-FRET Rin1-Abl binding, purified proteins. inhibition, % at 7.35 µM. 49% of 1,300 active; in the data active = inhibition above about 6.5%
# GFP quench-1 – counter-screen for Rin1-Abl inhibitors: GFP fluorescence quenchers. shares compounds with Rin1-Abl PPI inh. inhibitors/quenchers counterscreen. inhibition, % at 6.75 µM. 8.5% of 1,300 active. AID 602125; in the data active = inhibition above about 6.5%;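 also: ABL1-eGFP fusion protein alone without its partner RIN1-SBP; 0% = protein with vehicle and 100% = wells lacking protein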
# GFP quench DR – counter-screen for Rin1-Abl inhibitors: GFP quenchers, dose response; shares compounds with Rin1-Abl PPI inh; GFP fluorescence interference/quenching counterscreen; IC50, µM; 230 tested, under 10 active;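 also: ABL1-eGFP fusion protein alone without its RIN1 binding partner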
# GFP quench-2 – counter-screen for Rin1-Abl interaction inhibitors: GFP fluorescence quenching; shares compounds with Rin1-Abl PPI inh; GFP fluorescence quenching counterscreen, biochemical; IC50, µM; 25 tested, under 10 active
# The depositor's hits bear a star; . = no result given; ! = not confirmed by another sample. Unless noted, no rule for the calls is given here.
SMILES,Rin1-Abl PPI inh,PKA-R2B activ,PKA-R1A act,UCH37 inh,Rin1 Abl conf,GFP quench-1,others
CN(CC(=O)Nc1cccc(F)c1)C(=O)c1ccc(OCc2ccccc2)cc1,12*,2,2,-2,-3,-2,
Cc1cc(C(F)(F)F)nc(SCC(=O)NC2CCCCC2)n1,2,-4,-10,7,.,.,
O=C(NC1CCCCC1)Oc1ccccc1,2,-10,-3,3,.,.,
CC(C)Cn1cnc2c(c1=N)C(c1ccccc1)C1=C(CC(C)(C)CC1=O)O2 (stereo not given),7.0*,-4,-9,4,1,-1,
O=C1CC(c2ccc(O)c(O)c2)Oc2c1ccc(O)c2O (stereo not given),49*,11,0,5,46*,25*,
Cc1cccc(C)c1NC(=O)CCCCCC1NC(=O)NC1C (stereo not given),82*,-1,-4,-2,91*,0,GFP quench DR=>68
CCCOC(=O)c1ccc(NC(=O)CCC(=O)OCC)cc1,10*,-3,11,0,14*,2,
Cc1cccc(CC(C)NC(=O)c2cc(COc3ccc(C)c(C)c3)on2)n1 (stereo not given),2,-7,5,-1,.,.,
O=C(c1sc2cc([N+](=O)[O-])ccc2c1Cl)N1CCCCC1,-2,-5,-1,-9,.,.,
O=C1c2ccccc2C(=O)c2[nH]cnc21,-9,0,-5,.,.,.,
CC(C(=O)Nc1ccccc1)c1ccc(-c2ccccc2)c(F)c1 (stereo not given),-2,-4,-6,-1,.,.,
COc1ccc(C2NC(=O)NC(C)=C2C(=O)Nc2cc(C)ccc2C)cc1OC (stereo not given),-3,5,5,1,.,.,
CCN(CC)Cc1oc(CO)cc(=O)c1O,26*,-3,-2,3,11*,2,
COc1cccc(/C=N/N2CCOCC2)c1O,1,-4,-7,.,.,.,
CCN(C(=O)CN1C(=O)COc2ccc(S(=O)(=O)N3CCOCC3)cc21)c1ccc(OC)cc1,8.2*,0,0,1,11*,0,
CCOC(=O)c1c[nH]c2c(C)cc(C)cc2c1=O,-2,1,-10,3,.,.,
CCCCCC1NC(=O)NC1CCCCCC(=O)O (stereo not given),14*,-8,8,3,14*,0,
C[C@@H]1O[C@@H](Oc2c(-c3ccc(O)c(O)c3)oc3cc(O)cc(O)c3c2=O)[C@H](O)[C@H](O)[C@H]1O,18*!,3,-4,2,12*,3,
COc1ccccc1OCc1ccc(C(=O)N2CCN(C(=O)c3ccco3)CC2)cc1,10*,3,1,5,21*,0,GFP quench DR=>68
CSCC(=O)NCC1(N(C)Cc2ccccc2)Cc2ccccc2C1,0,-3,12,2,.,.,
COc1ccc(/C(N)=N/OC(=O)CCC2CCCC2)cc1,1,1,-4,2,.,.,
C[C@@H]1O[C@@H](Oc2c(-c3cc(O)c(O)c(O)c3)oc3cc(O)cc(O)c3c2=O)[C@H](O)[C@H](O)[C@H]1O,44*,-7,-1,8,45*,17*,
Cc1ccc(CS/C(Nc2ccccc2C)=C(\C#N)C(=O)NCc2ccco2)c(C)c1,26*,-13,-2,5,1,2,
